pIC50: −log10 of the molar value. Entries after “also recorded” stand apart in the source; their conditions may differ. Read-outs that look alike come from different tables or passages of the source. Blank lines part the entries; values can stand above or below the compound they belong to.
Experiments:
[1] = format: in vivo, rat; conditions: plasma; for Tmax: median (range)
rat soluble COMT = target: T1, rat soluble COMT (Rattus norvegicus, UniProt P22734); experiment: COMT activity; format: biochemical; conditions: for Effect upon COMT activity: up to 3000 nM
T1 sequence (P22734 1-221 isoform P22734-2): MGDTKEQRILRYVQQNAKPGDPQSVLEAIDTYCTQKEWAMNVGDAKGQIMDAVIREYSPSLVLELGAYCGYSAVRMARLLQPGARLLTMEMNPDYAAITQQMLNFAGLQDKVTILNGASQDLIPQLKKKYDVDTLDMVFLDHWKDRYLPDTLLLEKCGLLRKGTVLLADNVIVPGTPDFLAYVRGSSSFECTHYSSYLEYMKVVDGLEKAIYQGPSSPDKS

HLS9, HIS9, and SULT1A1 = experiment: Inhibition of opicapone sulfation, result in words for all enzyme sources; format: biochemical, human; conditions: acetaminophen 1–500 μM; quercetin and 2,6-dichloro-4-nitrophenol 0.05–100 μM
[2] = format: in vivo, rat; conditions: oral 100 mg/kg; for Feces, % of administered dose: feces pools 0–48 h
Method in brief: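 In Sprague Dawley rats given 100 mg/kg [14C]-labelled compound (100 μCi/kg) orally in 0.2% HPMC, heparinized blood was taken by cardiac puncture at 2–168 h. Plasma was precipitated with MeOH/ACN (50:50), dried under N2 and reconstituted. Urine (0–6, 6–24 h) and feces (0–12, 12–24, 24–48 h) were pooled and stored at −80°C. Analysis used accurate-mass LC-MS with offline radiodetection.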

[3] = rat, po, 1 g/kg, t max, oral 1 g/kg opicapone

AUC(0-t) ([1]; rat, po, 1 g/kg): 7.92 µg·h/mL
Cmax ([1]; rat, po, 1 g/kg): 1.42 µg/mL
Tmax [1, 3]: 1.5 h
Effect upon COMT activity (rat soluble COMT): no modulatory effect
Structure (SMILES): COc1cc(-c2nc(-c3c(C)c(Cl)c(C)[n+]([O-])c3Cl)no2)cc([N+](=O)[O-])c1O [BIA 9‐1100, 2,5-dichloro-3-(5-(4-hydroxy-3-methoxy-5-nitrophenyl)-1,2,4-oxadiazol-3-yl)-4,6-dimethylpyridine 1-oxide]

Inhibition of the sulfate conjugation of opicapone (HLS9, HIS9, and SULT1A1): completely inhibited
Structure (SMILES): O=c1c(O)c(-c2ccc(O)c(O)c2)oc2cc(O)cc(O)c12 [Quercetin, quercetin]

AUC(0-t) ([1]; rat, po, 1 g/kg): 4.08 µg·h/mL
Cmax ([1]; rat, po, 1 g/kg): 0.381 µg/mL
Tmax [1, 3]: 4 h
pIC50 (rat soluble COMT): 6.89
Effect upon COMT activity (rat soluble COMT): active in inhibiting the enzyme
Feces, % of administered dose ([2]; ND = not detected, 100 mg/kg): 1.14%
Detectable in the circulation up to (time post-dose) ([2]; plasma): 8 h
Structure (SMILES): Cc1nc(Cl)c(-c2noc(-c3cc(O)c(O)c([N+](=O)[O-])c3)n2)c(C)c1Cl [BIA 9‐1079, 5-(3-(2,5-dichloro-4,6-dimethylpyridin-3-yl)-1,2,4-oxadiazol-5-yl)-3-nitrobenzene-1,2-diol]

Amount detected in circulation ([1]; oral 1 g/kg opicapone): only traceable amounts
Structure (SMILES): Cc1nc(Cl)c(-c2noc(-c3cc(O[C@@H]4O[C@H](C(=O)O)[C@@H](O)[C@H](O)[C@H]4O)c(O)c([N+](=O)[O-])c3)n2)c(C)c1Cl [BIA 9‐1107, (2S,3S,4S,5R,6S)-6-(5-(3-(2,5-dichloro-4,6-dimethylpyridin-3-yl)-1,2,4-oxadiazol-5-yl)-2-hydroxy-3-nitrophenoxy)-3,4,5-trihydroxy-tetrahydro-2H-pyran-2-carboxylic acid]

C max ([1]; oral 1 g/kg opicapone, mean (SD)): 58.2 (32.6) ng/ml
AUC0–t ([1]; oral 1 g/kg opicapone, mean (SD), sampling to 48 h): 1322.5 (503.5) ng.h/ml
Tmax ([1]; oral 1 g/kg opicapone): 16 (8–24) h
Structure (SMILES): Cc1nc(Cl)c(-c2noc(-c3cc(OS(=O)(=O)O)c(O)c([N+](=O)[O-])c3)n2)c(C)c1Cl.c1ccncc1 [BIA 9‐1105, pyridinium 5-(3-(2,5-dichloro-4,6-dimethylpyridin-3-yl)-1,2,4-oxadiazol-5-yl)-2-hydroxy-3-nitrophenyl sulfate]

Feces, % of administered dose ([2]; ND = not detected): 1.87%
Structure (SMILES): Nc1cc(C(=O)O)cc(O)c1O [BIA 9‐3721, 3-amino-4,5-dihydroxybenzoic acid]

Cmax ([1]; rat, po, 1 g/kg): 4.29 µg/mL
Urine, % of administered dose ([2]; urine pools 0–24 h, ND = not detected): 0.85%
Structure (SMILES): Cc1c(Cl)c(C)[n+]([O-])c(Cl)c1-c1noc(-c2cc(O[C@@H]3O[C@H](C(=O)O)[C@@H](O)[C@H](O)[C@H]3O)c(O)c([N+](=O)[O-])c2)n1 [BIA 9‐1106, 3-(5-(3-((2S,3R,4S,5S,6S)-6-carboxy-3,4,5-trihydroxytetrahydro-2H-pyran-2-yloxy)-4-hydroxy-5-nitrophenyl)-1,2,4-oxadiazol-3-yl)-2,5-dichloro-4,6-dimethylpyridine 1-oxide]

Effect upon COMT activity (rat soluble COMT): no modulatory effect
Structure (SMILES): CC(=O)Nc1cc(C(=O)O)cc(O)c1O [BIA 9‐3752, 3-acetamido-4,5-dihydroxybenzoic acid]

Structure (SMILES): O=[N+]([O-])c1cc(Cl)c(O)c(Cl)c1 [DCNP, 2,6‐dichloro‐4‐nitrophenol]
Inhibition of the sulfate conjugation of opicapone (HLS9, HIS9, and SULT1A1): completely inhibited

pIC50 (rat soluble COMT): 6.37
Structure (SMILES): COc1c(O)cc(-c2nc(-c3c(C)c(Cl)c(C)[n+]([O-])c3Cl)no2)cc1[N+](=O)[O-] [BIA 9‐1104, 2,5-dichloro-3-(5-(3-hydroxy-4-methoxy-5-nitrophenyl)-1,2,4-oxadiazol-3-yl)-4,6-dimethylpyridine 1-oxide]
Effect upon COMT activity (rat soluble COMT): active in inhibiting the enzyme; also recorded: endowed with activity in inhibiting COMT

Inhibition of the sulfate conjugation of opicapone (HLS9, HIS9, and SULT1A1): No inhibition
Structure (SMILES): CC(=O)Nc1ccc(O)cc1 [acetaminophen]
